Source: ChEMBL document CHEMBL3352597, “Heck products of parthenolide and melampomagnolide-B as anticancer modulators that modify cell cycle progression” (Eur J Med Chem, 2014)
The source made the active and inactive calls. The calls are words filed in the database; no cut-off is given here.

How the values were obtained:
Format in all cases: functional
[1] = Anticancer activity against human BT549 cells
Outline: (§1)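 NCI 60 human cancer cell line panel, multiple-dose testing at five concentrations (10^-4, 10^-5, 10^-6, 10^-7 and 10^-8 M). Dose-response curves plot cytotoxic effect against log10 of drug concentration for each cell line. GI50 is the molar concentration giving 50% growth inhibition; LC50 is the concentration killing 50% of cells.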

[2] = tested on: MDA-MB-435; assay: Anticancer activity against human MDA-MB-435 cells; outline: as §1
[3] = Anticancer activity against human HCT15 cells; outline: as §1
[4] = tested on: SNB-19; assay: Anticancer activity against human SNB19 cells; outline: as §1
[5] = tested on: KM12; assay: Anticancer activity against human KM12 cells; outline: as §1
[6] = Anticancer activity against human UACC62 cells
Outline: (§2)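 NCI 60 human tumour cell line screen. A single-concentration pre-screen was run at 10^-5 M. Compounds selected from it were then tested at five concentrations, 10^-4 to 10^-8 M. Dose-response curves plotted cytotoxic effect against log10 of the drug concentration for each cell line. GI50 is the molar concentration giving 50% growth inhibition, and LC50 the concentration killing 50% of cells.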

[7] = tested on: NCI-H226; assay: Anticancer activity against human NCI-H226 cells; outline: as §1
[8] = tested on: DU-145; assay: Anticancer activity against human DU145 cells after 48 hrs; conditions: DU-145, 48 h; outline: as §1
[9] = tested on: 786-0; assay: Anticancer activity against human 786-0 cells; outline: as §1
[10] = tested on: TK-10; assay: Anticancer activity against human TK10 cells; outline: as §2
[11] = tested on: MCF7; assay: Anticancer activity against human MCF7 cells; outline: as §1
[12] = tested on: Malme-3M; assay: Anticancer activity against human MALME-3M cells; outline: as §1
[13] = Anticancer activity against human RPMI8226 cells; outline: as §1
[14] = tested on: SK-MEL-28; assay: Anticancer activity against human SK-MEL-28 cells; outline: as §1
[15] = tested on: SF-268; assay: Anticancer activity against human SF268 cells; outline: as §1
[16] = tested on: ACHN; assay: Anticancer activity against human ACHN cells; outline: as §1
[17] = tested on: IGROV-1; assay: Anticancer activity against human IGROV1 cells; outline: as §1
[18] = tested on: SR; assay: Anticancer activity against human SR cells; outline: as §2
[19] = tested on: HT-29; assay: Anticancer activity against human HT-29 cells; outline: as §1
[20] = tested on: K562; assay: Anticancer activity against human K562 cells; outline: as §1
[21] = Anticancer activity against human Hs 578T cells; outline: as §1
[22] = Anticancer activity against human LOXIMVI cells; conditions: LOX IMVI; outline: as §1
[23] = Anticancer activity against human PC3 cells; outline: as §1
[24] = tested on: NCI-H522; assay: Anticancer activity against human NCI-H522 cells; outline: as §1
[25] = tested on: NCI-H23; assay: Anticancer activity against human NCI-H23 cells; outline: as §1
[26] = tested on: A498; assay: Anticancer activity against human A498 cells; outline: as §1
[27] = tested on: SW-620; assay: Anticancer activity against human SW620 cells; outline: as §2
[28] = tested on: MDA-MB-468; assay: Anticancer activity against human MDA-MB-468 cells; outline: as §1
[29] = tested on: MDA-MB-231; assay: Anticancer activity against human MDA-MB-231 cells; outline: as §1
[30] = Anticancer activity against human HCC2998 cells; outline: as §1
[31] = Anticancer activity against human NCI-ADR-RES cells; outline: as §1
[32] = Anticancer activity against human UACC257 cells; outline: as §2
[33] = tested on: SNB-75; assay: Anticancer activity against human SNB75 cells; outline: as §2
[34] = tested on: A549; assay: Anticancer activity against human A549 cells; outline: as §1
[35] = Anticancer activity against human OVCAR8 cells; outline: as §1
[36] = Anticancer activity against human HCT116 cells; outline: as §1
[37] = tested on: U-251; assay: Anticancer activity against human U251 cells; outline: as §2
[38] = tested on: SN12C; assay: Anticancer activity against human SN12C cells; outline: as §1
[39] = Anticancer activity against human SF539 cells; outline: as §1
[40] = tested on: T47D; assay: Anticancer activity against human T47D cells; outline: as §2
[41] = tested on: CCRF-CEM; assay: Anticancer activity against human CCRF-CEM cells; outline: as §1
[42] = tested on: SK-MEL-5; assay: Anticancer activity against human SK-MEL-5 cells; outline: as §1
[43] = Anticancer activity against human SF295 cells; outline: as §1
[44] = Anticancer activity against human OVCAR4 cells; outline: as §1
[45] = tested on: SK-MEL-2; assay: Anticancer activity against human SK-MEL-2 cells; outline: as §1
[46] = Anticancer activity against human OVCAR3 cells; outline: as §1
[47] = tested on: M14; assay: Anticancer activity against human M14 cells; outline: as §1
[48] = Anticancer activity against human SKOV3 cells; outline: as §1
[49] = Anticancer activity against human UO31 cells; outline: as §2
[50] = tested on: CAKI-1; assay: Anticancer activity against human CAKI-1 cells; outline: as §1
[51] = tested on: NCI-H322M; assay: Anticancer activity against human NCI-H322M cells after 48 hrs; outline: as §1
[52] = tested on: NCI-H460; assay: Anticancer activity against human NCI-H460 cells; outline: as §1
[53] = read-out: LC50 (the source's name)

In the case of `C/C1=C\CC[C@@]2(C)O[C@@H]2[C@H]2OC(=O)/C(=C/c3ccsc3)[C@@H]2CC1`, the GI50 ([1]; BT-549) is reported as 20.1 µM, the CC50 ([1]; BT-549, read-out: LC50 (the source's name)) is reported as 88.2 µM and the GI50 [2] is reported as 18.3 µM. For the same molecule, the CC50 [2, 53] was greater than 100 µM, the GI50 ([3]; HCT-15) was 22.6 µM and the CC50 ([3]; HCT-15, read-out: LC50 (the source's name)) was greater than 100 µM. For the same molecule, the GI50 [4] was 47.6 µM, the CC50 [4, 53] was greater than 100 µM and the GI50 [5] was 20.4 µM. It also gave a CC50 [5, 53] of 86.7 µM, a GI50 ([6]; UACC-62) of 13.8 µM and a CC50 ([6]; UACC-62, read-out: LC50 (the source's name)) of 76.6 µM. The GI50 [7] was 30.2 µM, the CC50 [7, 53] was greater than 100 µM and the GI50 [8] was 25.7 µM. The CC50 [8, 53] was greater than 100 µM, the GI50 [9] was 35.7 µM and the CC50 [9, 53] was greater than 100 µM. The GI50 [10] was 34.7 µM, the CC50 [10, 53] was greater than 100 µM and the GI50 [11] was 20 µM. For the same molecule, the CC50 [11, 53] was greater than 100 µM, the GI50 [12] was 22.5 µM and the CC50 [12, 53] was greater than 100 µM. The GI50 ([13]; RPMI-8226) was 19.7 µM, the CC50 ([13]; RPMI-8226, read-out: LC50 (the source's name)) was greater than 100 µM and the GI50 [14] was 29.4 µM. For the same molecule, the CC50 [14, 53] was greater than 100 µM, the GI50 [15] was 21.3 µM and the CC50 [15, 53] was greater than 100 µM. The GI50 [16] was 32.8 µM, the CC50 [16, 53] was greater than 100 µM and the GI50 [17] was 27.9 µM. For the same molecule, the CC50 [17, 53] was greater than 100 µM, the GI50 [18] was 20.7 µM and the CC50 [18, 53] was greater than 100 µM. The GI50 [19] was 27 µM, the CC50 [19, 53] was greater than 100 µM and the GI50 [20] was 25.2 µM. For the same molecule, the CC50 [20, 53] was greater than 100 µM, the GI50 [21] was 21.5 µM and the CC50 [21, 53] was greater than 100 µM. The GI50 [22] was 18 µM, the CC50 [22, 53] was 71.2 µM and the GI50 ([23]; PC-3) was 22.7 µM. For the same molecule, the CC50 ([23]; PC-3, read-out: LC50 (the source's name)) was greater than 100 µM, the GI50 [24] was 5.44 µM and the CC50 [24, 53] was 59.7 µM. It also gave a GI50 [25] of 23 µM, a CC50 [25, 53] greater than 100 µM and a GI50 [26] of 17.5 µM. It also gave a CC50 [26, 53] greater than 100 µM, a GI50 [27] of 22.9 µM and a CC50 [27, 53] greater than 100 µM. It also gave a GI50 [28] of 17.7 µM, an LC50 (concentration killing 50% of cells) [28] greater than 100 µM and a GI50 [29] of 16 µM. It also gave an LC50 (concentration killing 50% of cells) [29] of 81.8 µM, a GI50 ([30]; HCC 2998) of 33.8 µM and a CC50 ([30]; HCC 2998, read-out: LC50 (the source's name)) greater than 100 µM. For the same molecule, the GI50 [31] was 23.6 µM, the CC50 [31, 53] was greater than 100 µM and the GI50 ([32]; UACC-257) was 16.6 µM. It also gave a CC50 ([32]; UACC-257, read-out: LC50 (the source's name)) greater than 100 µM, a GI50 [33] of 21.5 µM and a CC50 [33, 53] greater than 100 µM. It also gave a GI50 [34] of 29.8 µM, a CC50 [34, 53] greater than 100 µM and a GI50 ([35]; OVCAR-8) of 26.9 µM. It also gave a CC50 ([35]; OVCAR-8, read-out: LC50 (the source's name)) greater than 100 µM, a GI50 ([36]; HCT-116) of 28.3 µM and a CC50 ([36]; HCT-116, read-out: LC50 (the source's name)) greater than 100 µM. It also gave a GI50 [37] of 21.7 µM, a CC50 [37, 53] greater than 100 µM and a GI50 [38] of 25.8 µM. The CC50 [38, 53] was greater than 100 µM, the GI50 ([39]; SF-539) was 16.1 µM and the CC50 ([39]; SF-539, read-out: LC50 (the source's name)) was 62.2 µM. The GI50 [40] was 29.5 µM, the CC50 [40, 53] was greater than 100 µM and the GI50 [41] was 19.1 µM. For the same molecule, the CC50 [41, 53] was greater than 100 µM, the GI50 [42] was 16.3 µM and the LC50 [42] was 60.4 µM. It also gave a GI50 ([43]; SF-295) of 28.5 µM, a CC50 ([43]; SF-295, read-out: LC50 (the source's name)) greater than 100 µM and a GI50 ([44]; OVCAR-4) of 24.3 µM. For the same molecule, the CC50 ([44]; OVCAR-4, read-out: LC50 (the source's name)) was greater than 100 µM, the GI50 [45] was “inactive” and the LC50 [45] was “inactive”. The GI50 ([46]; OVCAR-3) was 20.5 µM, the CC50 ([46]; OVCAR-3, read-out: LC50 (the source's name)) was greater than 100 µM and the GI50 [47] was 20.5 µM. It also gave a CC50 [47, 53] greater than 100 µM, a GI50 ([48]; SK-OV-3) of 44.9 µM and a CC50 ([48]; SK-OV-3, read-out: LC50 (the source's name)) greater than 100 µM. For the same molecule, the GI50 ([49]; UO-31) was 27.3 µM, the CC50 ([49]; UO-31, read-out: LC50 (the source's name)) was greater than 100 µM and the GI50 [50] was 30.9 µM. For the same molecule, the CC50 [50, 53] was greater than 100 µM, the GI50 [51] was 44.7 µM and the CC50 [51, 53] was greater than 100 µM. For the same molecule, the GI50 [52] was 29.3 µM and the CC50 [52, 53] was greater than 100 µM.
